Measured values reported in ChEMBL document CHEMBL3272107, “Design of potent antagonists of the vasopressor response to arginine-vasopressin” (J Med Chem, 1978).
*1 amine or outer side, *2 acyl side, *3 side chain or, on linkers, in order; H or OH if unused. Where a SMILES comes first, the peptide text is derived from it. Bridges are numbered along the chain shown (N, C = ends). X1 = CC(C)(CC(=O)[*:1])S[*:2]

Key:
Rattus norvegicus [1] = experiment: Antidiuretic activity in iv dosed rat; assay type: functional, Urine
In short: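 Rats under ethanol anesthesia, analogue given intravenously; antidiuretic response measured by previously described method.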

Rattus norvegicus [2] = experiment: Antivasopressor activity in iv dosed phenoxybenzamine treated rat assessed as inhibition of arginine-vasopressin-induced effect; assay type: functional, organism-based; details: read-out: pA2 (converted)
In short: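 Rats pretreated with phenoxybenzamine and anaesthetised with urethane; pressor response to arginine-vasopressin recorded with and without intravenous analogue. pA2 derived by the Schild method, one pA2 calculated per assay group, reported as mean ± SE across groups, number of assays stated.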

Rattus norvegicus [3] = experiment: Vasopressor activity in iv dosed phenoxybenzamine treated rat; assay type: functional
In short: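 Rats pretreated with phenoxybenzamine, under urethane anesthesia, analogue given intravenously; vasopressor (blood pressure) response measured, antagonism expressed as pA2 by Schild method, pA2 calculated per assay group and reported as mean ± SE with number of assays.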

Question: For `CC[C@H](C)[C@@H]1NC(=O)[C@H](Cc2ccc(O)cc2)NC(=O)[C@@H](N)CSSC[C@@H](C(=O)N2CCC[C@H]2C(=O)N[C@@H](CC(C)C)C(=O)NCC(N)=O)NC(=O)[C@H](CC(N)=O)NC(=O)[C@H](CCC(N)=O)NC1=O` [OXYTOCIN], which Activity (Rattus norvegicus [1]) is on record?
Answer: 4 U/mg

Question: What does the source list for `COc1ccc(C[C@@H]2NC(=O)CC(C)(C)SSC[C@@H](C(=O)N3CCC[C@H]3C(=O)N[C@@H](CCCN=C(N)N)C(=O)NCC(N)=O)NC(=O)[C@H](CC(N)=O)NC(=O)[C@H](CCC(N)=O)NC(=O)[C@H](Cc3ccccc3)NC2=O)cc1` (Y(Me)FQNCPRG-NH2; linker N-5 via X1)?
Answer: Activity (Rattus norvegicus [1]): 3.5 U/mg; Kb (Rattus norvegicus [2]): 11 nM

Question: For `CC[C@H](C)[C@@H]1NC(=O)[C@H](Cc2ccc(O)cc2)NC(=O)CCSSC[C@@H](C(=O)N2CCC[C@H]2C(=O)N[C@@H](CC(C)C)C(=O)NCC(N)=O)NC(=O)[C@H](CC(N)=O)NC(=O)[C@H](CCC(N)=O)NC1=O` [DEMOXYTOCIN], which Activity (Rattus norvegicus [1]) is on record?
Answer: 19 U/mg

Question: What about the Activity (Rattus norvegicus [3]) of the same compound?
Answer: 1.44 U/mg

Question: For `NCCCC[C@H](NC(=O)[C@@H]1CCCN1C(=O)[C@@H]1CSSC[C@H](N)C(=O)N[C@@H](Cc2ccc(O)cc2)C(=O)N[C@@H](Cc2ccccc2)C(=O)N[C@@H](CCC(N)=O)C(=O)N[C@@H](CC(N)=O)C(=O)N1)C(=O)NCC(N)=O` [LYPRESSIN], which Activity (Rattus norvegicus [1]) is on record?
Answer: 212 U/mg

Question: And the Activity (Rattus norvegicus [3])?
Answer: 285 U/mg

Question: For `CC[C@H](C)[C@@H]1NC(=O)[C@H](Cc2ccc(OC)cc2)NC(=O)[C@@H](N)CSSC[C@@H](C(=O)N2CCC[C@H]2C(=O)N[C@@H](CC(C)C)C(=O)NCC(N)=O)NC(=O)[C@H](CC(N)=O)NC(=O)[C@H](CCC(N)=O)NC1=O`, which Activity (Rattus norvegicus [1]) is on record?
Answer: 0.01 U/mg

Question: `COc1ccc(C[C@@H]2NC(=O)[C@@H](N)CSSC[C@@H](C(=O)N3CCC[C@H]3C(=O)N[C@@H](CCCNC(=N)N)C(=O)NCC(N)=O)NC(=O)[C@H](CC(N)=O)NC(=O)[C@H](CCC(N)=O)NC(=O)[C@H](Cc3ccccc3)NC2=O)cc1` was tested. Which Activity (Rattus norvegicus [1]) did it give?
Answer: 386 U/mg

Question: And the Activity (Rattus norvegicus [3])?
Answer: 9.7 U/mg

Question: Which results are given for `COc1ccc(C[C@@H]2NC(=O)[C@@H](N)CSSC[C@@H](C(=O)N3CCC[C@H]3C(=O)N[C@@H](CCCCN)C(=O)NCC(N)=O)NC(=O)[C@H](CC(N)=O)NC(=O)[C@H](CCC(N)=O)NC(=O)[C@H](Cc3ccccc3)NC2=O)cc1`?
Answer: Activity (Rattus norvegicus [1]): 79 U/mg; Activity (Rattus norvegicus [3]): 2.4 U/mg

Question: Which Activity (Rattus norvegicus [1]) does the source give for `CC1(C)CC(=O)N[C@@H](Cc2ccc(O)cc2)C(=O)N[C@@H](Cc2ccccc2)C(=O)N[C@@H](CCC(N)=O)C(=O)N[C@@H](CC(N)=O)C(=O)N[C@H](C(=O)N2CCC[C@H]2C(=O)N[C@@H](CCCNC(=N)N)C(=O)NCC(N)=O)CSS1` (YFQNCPRG-NH2; linker N-5 via X1) here?
Answer: 42 U/mg

Question: With `N=C(N)NCCC[C@@H](NC(=O)[C@@H]1CCCN1C(=O)[C@@H]1CSSCCC(=O)N[C@@H](Cc2ccc(O)cc2)C(=O)N[C@@H](Cc2ccccc2)C(=O)N[C@@H](CCC(N)=O)C(=O)N[C@@H](CC(N)=O)C(=O)N1)C(=O)NCC(N)=O` [DESMOPRESSIN] as the compound, how does the Activity (Rattus norvegicus [3]) read?
Answer: 346 U/mg

Question: Which Activity (Rattus norvegicus [1]) does the source give for `N=C(N)NCCC[C@H](NC(=O)[C@@H]1CCCN1C(=O)[C@@H]1CSSC[C@H](N)C(=O)N[C@@H](Cc2ccc(O)cc2)C(=O)N[C@@H](Cc2ccccc2)C(=O)N[C@@H](CCC(N)=O)C(=O)N[C@@H](CC(N)=O)C(=O)N1)C(=O)NCC(N)=O` [VASOPRESSIN] here?
Answer: 323 U/mg
